Results: the RNAGym collection of RNA variant scans (doi:10.1126/science.aae0568)
Fewer inactive variants are shown than the library holds.

B1: tRNA (parent)
chain: GUUCCGUUGGCGUAAUGGUAACGCGUCUCCCUCCUAAGGAGAAGACUGCGGGUUCGAGUCCCGUACGGAACG

Variants of: B1
Experiment: yeast fitness relative to wild type (ratio to wild type); higher = fitter; tRNA-Arg(CCU), competitive growth, 37 C, YPD
Procedure, shortened: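 Genotype frequency changes were the basis for Darwinian fitness relative to wild type. The frequencies came from 100-nucleotide paired-end sequencing of gene amplicons from the start population and each end population of pooled yeast strains with tRNA-Arg(CCU) gene variants at the native locus. Competition ran in YPD at 37°C for 24 hours in six replicates, genotypes needed ≥ 100 starting reads, and estimates < 0.5 were set to 0.5.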

| Variant | yeast fitness |
| --- | --- |
| GCUCCGUUGGAGUAAUGGUAAGGCGUCUCCCUCCUAAGGAAACGACUGCGCGUUCGAGUCCCGUAUUGAACG [U2C C11A C22G G41A A43C G51C C66U G67U] | 0.584 |
| GCUCCGUUGGCGUAAUGGUAACGCGUGUCCCUCCUAAGGAGAAGACUGCGGGUUCGAGUCCCGUACGGAACG [U2C C27G] | 0.748 |
| GCUCCGUUGGCGUAAUGGUAACGCGUUUCCCUCCUAAGGAGAAGACUGCGGGUUCGAGUCCCGUACGGAACG [U2C C27U] | 0.881 |
| GCUCCGUUGGCGUAAUGGUAACGCGUAUCCCUCCUAAGGAGAAGACUGCGGGUUCGAGUGCCGUACGGAACG [U2C C27A C60G] | ≤ 0.5 |
| GCUCCGUUGGCGUAAUGGUAACGUGUCUCCCUCCUAAGGAGAACACUGCGGGUUCGAGUCCCGUACGGAACG [U2C C24U G44C] | ≤ 0.5 |
| GCUUCGUUGGCGUAAUGGUAACGCGUCUCCCUCCUACGGAGAAGACUACGGGUUCGAGUGCCGUUCGGAACG [U2C C4U A37C G48A C60G A65U] | ≤ 0.5 |
| GCUUCGUUGGCGUAAUGGUAACGCGUCUCCCUCCUAAGGAGAAGACAGCGGGUUCGAGUCCCGUACGGAACG [U2C C4U U47A] | 0.525 |
| GCUCCGUUGGUAUAGUGGUAACGCGUCUCCCUCCUAAGGAGAAGACUGCGGGUUCGAGUCCCGUACGGAACG [U2C C11U G12A A15G] | ≤ 0.5 |
| GCUUCGUUGGCGUAAUGGUAACGCCUCUUCCUCCUAAGGAGAAGACUGCGGGUUCGAGUCCCGUAAGGAACG [U2C C4U G25C C29U C66A] | ≤ 0.5 |
| GCUCCGUUGGCGUAAUGGUAACGCGUCUCCCUCCUAAGGAGAGGACUGCGGGUUCGAGUCCCGUACGGAACG [U2C A43G] | 0.887 |
| GCUCCGUUGGCGUAAUGGUAACGAGUCUCCCUACUAAGGAGAAGAUUGCGGGUUCGAGUCCCGUACGGAACG [U2C C24A C33A C46U] | ≤ 0.5 |
| GCUCCGUUGGCGUAAUGGUAACGCGUCUCCCUCCUAAGGAGAAGACUGCGGGUUCGAGUCCCGUGCGACACG [U2C A65G G68A A69C] | 0.563 |
| GCUCCGUUGGAGUAAUGGUAACGCGUCUCCCUCGUAAGGAGAAGACUGCGAGUUCGAGUCCCGUACGGAACG [U2C C11A C34G G51A] | ≤ 0.5 |
| GCUCCGUUGGUGUAAUGGUAACGCGUCUCCCUCCUAAGGAGAAGACUGCGGGUUCCAGUCCUGUACGGAACG [U2C C11U G56C C62U] | ≤ 0.5 |
| GCUCCGUUGGCGUAAUGGUAACGCGUCUCCCUCCUAAGGAGAGGACUGCGGGUUCGCGUCCCGUUCGGAACG [U2C A43G A57C A65U] | ≤ 0.5 |
| GCUCCGUUGGCGUAAUGGUAACGGGUCUCCCUCCUAAGGAGAAGACUGCGGGUUCGAGUCGCGUACGGAACG [U2C C24G C61G] | ≤ 0.5 |
| GCUCCGUUGGCGUAAUGGUAACGUGUCUUACUCCUAAGGAGAAGACUGCGGGUUCGAGUCCCGUACGGAACG [U2C C24U C29U C30A] | 0.59 |
| GCUCCGUUGGAGUAAUGGUAACGCGUCUCCCUCCUAAGGAGAAGACUGCGGGUUCGAGUCCCGUACGGAACG [U2C C11A] | ≤ 0.5 |
| GCUUCGUUGGCGUAAUGGUAACGCGUCUCCCUCCUGAGGAGAACACUGCGGGUUCGAGUCCCGUACGGAACG [U2C C4U A36G G44C] | 0.615 |

| Variant | yeast fitness |
| --- | --- |
| GCUACGUUGGCGUAAUGCUAACGCGUCUCCCUCCUAAGGAGAAGACUGCGGGUUCGAGUCCCAUACGGAACG [U2C C4A G18C G63A] | 0.633 |
| GCUCCGUUGGAGUAAUGGUAAGGCGUCUCCCUCCUAAGGAAACGACUGCGCGUUCGAGUCCCGUACGGAACG [U2C C11A C22G G41A A43C G51C] | ≤ 0.5 |
| GCUCCGUUGGCGUAAUGGUAACGAGUCUCCCUCCUAAGGAGAAGACUGCGGGUUCGAGUCCCGUAUGGAACG [U2C C24A C66U] | 0.61 |
| GCUCCGUUGGCGUAAUGGUAACGGGUCUCCCUGCUAAGGAGAAGACUGCGGGCUUGAGUCCCGUACGGAGCG [U2C C24G C33G U53C C55U A70G] | ≤ 0.5 |
| GCUCCGUUGGCGUAAUGGUAACGCGUCUCCCUCCUAAGGAGAUCACUGCGGGUUCGAGUCCCGUACGGAACG [U2C A43U G44C] | ≤ 0.5 |
| GCUUCGUUGGCGUAAUGGUAACGCGUCUCCCUCCUAAGGAGAAGAUUGCUGGUUUGAGUCCCGUACGGAACG [U2C C4U C46U G50U C55U] | ≤ 0.5 |
| GCUCAGUUGGCGUAAUGGUAACGCGUCUGCCUCCUAAGGAGAAGACUACGGGUUCGAGUCCCGUACGGUACG [U2C C5A C29G G48A A69U] | ≤ 0.5 |
| GCUCCGUUGGCGUAAUGGUAACGUGUCUCCCUCCUAAGGAGAAGACUGCGGGUUCGUGUCCCGUACGGAACG [U2C C24U A57U] | ≤ 0.5 |
| GCUUCGUUGGCGUAAUGGUAACGCGUCUCCCUCCUAAGGAGAAGACUGCGGGUUCGAGUCCCGUACGGAACG [U2C C4U] | 0.969 |
| GCUUCGUUGGCGUAAUGGUAACGCCUCUUCCUCCUAAGGAGAAGACUGCGGGUUCGAGUCCCGUACGAAACG [U2C C4U G25C C29U G68A] | ≤ 0.5 |
| GCUACGUCGGCGUAAUGCUAACGCGUCUCCCUCCCAAGGAGAAGACUGCGGGUUCGAGUCCCAUACGGAACG [U2C C4A U8C G18C U35C G63A] | ≤ 0.5 |
| GCUCCGUUGGUGUAAUGGUAACGCGUCUCCCUCCUAAGGAGAAGACUGCGGGUUCGAGACCCGUACGGAACG [U2C C11U U59A] | 0.586 |
| GCUCCGUUGGUGUAAUGGUAACGCUUCUUCCUCCUAAGAAGAAGACUGCGGGUUCGAGUCCCGUACGGAACG [U2C C11U G25U C29U G39A] | ≤ 0.5 |
| GCUCCGUUGGCGUAAUGGUAACGCGUCUCCCUCCUAAGGAGAAGACUGCGGGUUCGUGUCCUGUACGGAACG [U2C A57U C62U] | 0.549 |
| GCUCCGUUGGCGUAAUGGUAACGCGUGACCCUCCUAAGGAGAUGACUGCGGGUUCGAGUCAUGUUCGGCACG [U2C C27G U28A A43U C61A C62U A65U A69C] | ≤ 0.5 |
| GCUCCGUUGGCGUAAUGGUAACGUCACUCCCUCCUAAGGAGAAGACUGCGGGUUCGGGUCCCGUACGGAACG [U2C C24U G25C U26A A57G] | 0.878 |
| GCUCCGUUGGCGUAAUGGUAACGCGUCUCCCUCCUAAGGAGAAGACUGCGGGUUCGUGUCCCGUACCGAACG [U2C A57U G67C] | 0.562 |
| GCUACGUUGGCGUAAUGGUAACGCGUCUCCCUCAUAAGGAGAGGACUGCGGCUUCGAGUGCCGUGCGGAACG [U2C C4A C34A A43G G52C C60G A65G] | ≤ 0.5 |
| GCUACGUUGGCGUAAUAGUAACGCGUCUCCCUCCUAAGGAGAAGACUGCGGGUUCGAGUGCCGUACGGAACG [U2C C4A G17A C60G] | ≤ 0.5 |
